Experimental data of several laboratories.
Compare with care: the assays were run in different laboratories.
Organism: Plasmodium falciparum
Read-out: parasite growth

CCCCCCCCNC(C)C(O)c1ccc(SC(C)C)cc1 (centres unmarked)
IC50 (K1; drug-resistant strain, blood stage): 5.1 nM

COc1cc(/C=C/C(=O)C(=Cc2cccc(O)c2)C(=O)/C=C/c2ccc(O)c(OC)c2)ccc1O
EC50 (K1; drug-resistant strain, blood stage): 11000 nM

CCN1CCN(Cc2ccc(Nc3nc4ccc(Oc5ccnc(NC(=O)C6CCN(C)CC6)c5)cc4n3C)cc2C(F)(F)F)CC1
IC90 (flow cytometry; DD2; 72 h, blood stage): 166 nM

CCN(CC)CCCC(C)Nc1ccnc2cc(Cl)ccc12 (centres unmarked)
IC50 (DD2; drug-resistant strain): 76.8 nM

Cc1cc(F)cc(C)c1NC(=N)CC(O)c1cc2c(F)cc(F)cc2c2cc(C(F)(F)F)ccc12 (centres unmarked)
IC50 (ELISA; 3D7; 72 h, blood stage): 11.6 nM

COc1cc(/C=C/C(=O)C(=Cc2ccc([N+](=O)[O-])cc2)C(=O)/C=C/c2ccc(O)c(OC)c2)ccc1O
EC50 (K1; drug-resistant strain, blood stage): 9100 nM

C[C@@H]1CC[C@H]2[C@@H](C)C(=O)O[C@@H]3O[C@@]4(C)CC[C@@H]1[C@]32OO4
IC50 (DD2; 72 h, drug-resistant strain, blood stage): 9.1 nM

COc1cc(/C=C/c2cc(/C=C/c3ccc(O)c(OC)c3)n(-c3ccc(Cl)cc3Cl)n2)ccc1O
EC50 (K1; drug-resistant strain, blood stage): 25900 nM

CO[C@H]1C[C@H](O[C@@H]2/C(C)=C/C[C@@H]3C[C@@H](C[C@]4(CC[C@H](C)[C@@H](C5CCCCC5)O4)O3)OC(=O)[C@@H]3C=C(C)/C(=N/O)[C@H]4OC/C(=C\C=C\[C@@H]2C)[C@]43O)O[C@@H](C)[C@@H]1O
IC50 (DD2; drug-resistant strain, blood stage): 179 nM

CCN(CC)CCCC(C)Nc1ccnc2cc(Cl)ccc12 (centres unmarked)
EC50 (K1; drug-resistant strain, blood stage): 530 nM

N=C(CC(O)c1cc2c(F)cc(F)cc2c2cc(C(F)(F)F)ccc12)Nc1ccc(N2CCC(F)(F)CC2)cc1 (centres unmarked)
IC50 (ELISA; 3D7; 72 h, blood stage): 33.6 nM

C[C@@H]1CC[C@H]2[C@@H](C)C(=O)O[C@@H]3O[C@@]4(C)CC[C@@H]1[C@]32OO4
IC50 (SYBR Green; 3D7; blood stage): 19.5 nM

N=C(CC(O)c1cc2c(F)cc(F)cc2c2cc(C(F)(F)F)ccc12)Nc1ccc(Br)c(F)c1 (centres unmarked)
IC50 (ELISA; 3D7; 72 h, blood stage): 5.3 nM

COc1cc(/C=C/c2cc(/C=C/c3ccc(O)c(OC)c3)n(-c3cccc([N+](=O)[O-])c3)n2)ccc1O
EC50 (K1; drug-resistant strain, blood stage): 16700 nM

N=C(CC(O)c1cc2c(F)cc(F)cc2c2cc(C(F)(F)F)ccc12)N1CCC(F)(F)CC1 (centres unmarked)
IC50 (ELISA; 3D7; 72 h, blood stage): 14.4 nM

CO[C@H]1/C=C/O[C@@]2(C)Oc3c(C)c(O)c4c(O)c(c(/C=N/N5CCN(C)CC5)c(O)c4c3C2=O)NC(=O)/C(C)=C\C=C\[C@H](C)[C@H](O)[C@@H](C)[C@@H](O)[C@@H](C)[C@H](OC(C)=O)[C@@H]1C
IC50 (DD2; drug-resistant strain, blood stage): 573 nM

N=C(CC(O)c1cc2c(F)cc(F)cc2c2cc(C(F)(F)F)ccc12)Nc1ccc(-c2ccc(F)cc2)cc1 (centres unmarked)
IC50 (ELISA; 3D7 DD2; blood stage): ~5 nM

N=C(N)N/N=C/c1c(Cl)cccc1Cl
IC50 (DD2; drug-resistant strain, blood stage): 1310 nM

COc1cc(C=C(C(=O)/C=C/c2ccc(O)c(OC)c2)C(=O)/C=C/c2ccc(O)c(OC)c2)ccc1O
EC50 (K1; drug-resistant strain, blood stage): 18800 nM

N=C(CC(O)c1cc2c(F)cc(F)cc2c2cc(C(F)(F)F)ccc12)Nc1cccc(F)c1 (centres unmarked)
IC50 (ELISA; 3D7 DD2; blood stage): ~2 nM
